The results in this text go back to ChEMBL document CHEMBL4052624, “Metallo-β-lactamase inhibitors by bioisosteric replacement: Preparation, activity and binding” (Eur J Med Chem, 2017).

Series [1] in a line: Inhibition of Klebsiella pneumoniae 6His-tagged NDM1 (G36 to R280 residues) expressed in Escherichia coli BL21 Star(DE3) pLysS using imipenem as substrate preincubated for 5 mins followed by substrate addition by spectrophotometric analysis. Particulars: read-out: IC50. In outline: (§1)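 His-tagged enzyme, TEV-cleaved, ~95% pure by SDS-PAGE. 10 nM enzyme with 16 inhibitor concentrations in a 2-fold series, in 50 mM HEPES pH 7.2 with ZnCl2 and BSA, preincubated 5 min at 25 °C. Then 100 µM substrate added: imipenem for NDM-1 read at 260 nm, nitrocefin for GIM-1 read at 482 nm. Initial rates in triplicate, fitted to a log[inhibitor] dose–response curve for IC50.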

Series [2] has as its target T1, Beta-lactamase VIM-2 (Pseudomonas aeruginosa, UniProt Q9K2N0). Briefly: Inhibition of Pseudomonas aeruginosa 301-5473 6His-tagged VIM-2 (V27 to E268 residues) expressed in Escherichia coli BL21 Star(DE3) pLysS using nitrocefin as substrate preincubated for 5 mins followed by substrate addition by spectrophotometric analysis. Summed up: (§2)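 Purified VIM-2 and GIM-1 were each used at 10 nM in 50 mM HEPES pH 7.2 with ZnCl₂ and BSA. Each enzyme was preincubated with inhibitor at 25 °C for 5 min, using sixteen concentrations in a 2-fold series. Nitrocefin was then added and the absorbance rise at 482 nm was read. Initial velocities, measured in triplicate, were fitted to log[inhibitor] vs response curves to give IC50. Line 3 is the ratio of the two IC50s.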

Series [3] concerns the target T1, Beta-lactamase VIM-2. Description: Inhibition of Pseudomonas aeruginosa VIM-2 expressed in Escherichia coli NCB326-1B2 using nitrocefin as substrate after 5 mins by spectrophotometric analysis.
The subject of series [4] is Klebsiella pneumoniae. Briefly: Growth inhibition of Klebsiella pneumoniae K66-45 after 20 hrs.
The subject of series [5] is Klebsiella pneumoniae. Briefly: Inhibition of NDM-1 in Klebsiella pneumoniae K66-45 assessed as potentiation of meropenem-induced antimicrobial activity by measuring meropenem MIC at 125 uM after 20 hrs (reference value: 32 to 64 mg/L).
Series [6] concerns the target Beta-lactamase VIM-2 (Pseudomonas aeruginosa) (UniProt Q9K2N0). Description: Inhibition of Pseudomonas aeruginosa 301-5473 VIM-2 expressed in Escherichia coli SNO3 whole cells using nitrocefin as substrate at 250 uM preincubated for 20 mins followed by substrate addition measured every min up to 60 mins by spectrophotometric analysis relative to control. Summed up: (§3)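 β-lactamase-negative E. coli SNO3 carrying blaVIM-2, blaGIM-1 or blaNDM-1 in pET26b(+). Hydrolysis of the reporter substrate followed as the initial slope over up to 60 min. Percent inhibition calculated from slopes relative to a no-inhibitor control; EDTA used as positive control.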

The target in series [7] is GIM-1 protein (Pseudomonas aeruginosa) (UniProt Q704V1). Briefly: Inhibition of Pseudomonas aeruginosa GIM-1 expressed in Escherichia coli SNO3 whole cells using nitrocefin as substrate at 250 uM preincubated for 20 mins followed by substrate addition measured every min up to 60 mins by spectrophotometric analysis relative to control. In outline:
as §3

Series [8] deals with Beta-lactamase VIM-2 (Pseudomonas aeruginosa) (UniProt Q9K2N0). Briefly: Inhibition of VIM-2 in Pseudomonas aeruginosa K34-7 assessed as potentiation of meropenem-induced antimicrobial activity by measuring meropenem MIC at 125 uM after 20 hrs (reference value: 32 to 64 mg/L).
Series [9] has as its system Klebsiella pneumoniae. Description: Inhibition of Klebsiella pneumoniae NDM1 expressed in Escherichia coli SNO3 whole cells using imipenem as substrate at 250 uM preincubated for 20 mins followed by substrate addition measured every min up to 60 mins by spectrophotometric analysis relative to control. In outline: as §3
Series [10] has as its system Pseudomonas aeruginosa. Briefly: Growth inhibition of Pseudomonas aeruginosa K34-7 after 20 hrs.
For series [11], the system named is Pseudomonas aeruginosa. Description: Selectivity ratio of IC50 for Pseudomonas aeruginosa 301-5473 6His-tagged VIM-2 (V27 to E268 residues) expressed in Escherichia coli BL21 Star(DE3) pLysS to IC50 for Pseudomonas aeruginosa 6His-tagged GIM-1 (Q19 to D250 residues) expressed in Escherichia coli BL21 Star(DE3) pLysS. Summed up:
as §2

The target in a further series is GIM-1 protein (Pseudomonas aeruginosa, UniProt Q704V1). Briefly: Inhibition of Pseudomonas aeruginosa 6His-tagged GIM-1 (Q19 to D250 residues) expressed in Escherichia coli BL21 Star(DE3) pLysS using nitrocefin as substrate preincubated for 5 mins followed by substrate addition by spectrophotometric analysis. Particulars: read-out: IC50. In outline: as §1
Sequence of GIM-1 protein (Q704V1 whole entry, the tested form may be a part): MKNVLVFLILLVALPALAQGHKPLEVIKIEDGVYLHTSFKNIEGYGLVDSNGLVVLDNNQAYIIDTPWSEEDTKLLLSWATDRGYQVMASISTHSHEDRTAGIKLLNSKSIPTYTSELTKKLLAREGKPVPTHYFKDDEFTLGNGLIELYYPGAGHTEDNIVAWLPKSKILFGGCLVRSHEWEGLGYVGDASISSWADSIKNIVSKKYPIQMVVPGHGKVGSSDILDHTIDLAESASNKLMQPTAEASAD
Another series relates to Escherichia coli. Briefly: Inhibition of VIM-29 in Escherichia coli 50639799 assessed as potentiation of meropenem-induced antimicrobial activity by measuring meropenem MIC at 125 uM after 20 hrs (reference value: 8 to 32 mg/L).

Sequence of GIM-1 protein (Pseudomonas aeruginosa) (Q704V1 as listed by the source): as the sequence (Q704V1 whole entry, the tested form may be a part) above

The term IC50 denotes the concentration that inhibits the measured activity by half. For `O=C(O)C(CS)CCCCc1ccccc1` (stereo not given), the IC50 in series [1] was 56000 nM; against Beta-lactamase VIM-2 [2], 2900 nM; on Beta-lactamase VIM-2 [3] it was 1100 nM.

The term inhibition denotes the percentage by which the read-out fell short of the control. For the compound `CCOP(=O)(OCC)C(CS)CCc1ccccc1` (stereo not given), the MIC in the series on Klebsiella pneumoniae [4] is over 500 µg/mL; with Klebsiella pneumoniae [5], 32 µg/mL; in series [8], 32 µg/mL; with Pseudomonas aeruginosa [10], over 500 µg/mL; in the series with Escherichia coli, 8 µg/mL. Also, the IC50 amounted to 2200 nM in series [1], 890 nM at Beta-lactamase VIM-2 [2] and 180 nM on GIM-1 protein. The inhibition in series [6] turned out to be 78%; in [7], 64%; in the series with Klebsiella pneumoniae [9], 33%. The Ratio IC50 with Pseudomonas aeruginosa [11] came to 5.
